The values that follow come from ChEMBL document CHEMBL1806459, “Discovery of N-(1-ethylpropyl)-[3-methoxy-5-(2-methoxy-4-trifluoromethoxyphenyl)-6-methyl-pyrazin-2-yl]amine 59 (NGD 98-2): an orally active corticotropin releasing factor-1 (CRF-1) receptor antagonist” (J Med Chem, 2011).

The target in data set [1] is T1, Corticotropin-releasing factor receptor 1 (Homo sapiens, UniProt P34998).
T1 sequence (P34998 whole entry): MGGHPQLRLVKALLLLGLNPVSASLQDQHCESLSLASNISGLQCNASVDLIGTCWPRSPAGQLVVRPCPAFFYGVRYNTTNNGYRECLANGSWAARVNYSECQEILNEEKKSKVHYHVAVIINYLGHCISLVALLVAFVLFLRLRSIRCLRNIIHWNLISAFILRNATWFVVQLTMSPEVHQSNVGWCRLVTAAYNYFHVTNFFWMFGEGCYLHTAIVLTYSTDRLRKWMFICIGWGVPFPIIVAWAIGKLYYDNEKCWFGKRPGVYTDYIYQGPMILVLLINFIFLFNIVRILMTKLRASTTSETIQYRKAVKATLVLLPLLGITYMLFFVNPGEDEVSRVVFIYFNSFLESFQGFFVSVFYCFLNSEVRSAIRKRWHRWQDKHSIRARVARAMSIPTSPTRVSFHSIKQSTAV
Briefly: Antagonist activity at human CRF-1 receptor. It counts as functional.

For data set [2], the target named is T1, Corticotropin-releasing factor receptor 1. The experiment in a line: Displacement of [125I]-sauvagine from human CRF-1 receptor expressed in human IMR-32 cells after 2 hrs by scintillation counting. It counts as cell-based. Put shortly: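 Competition binding against 125I-sauvagine on membrane preparations from IMR-32 human neuroblastoma cells, which express CRF-1 endogenously. Modified from a published method.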
(Loss of bound radioactivity is the signal in a displacement assay; it reports binding, not function.)

Data set [3] in a line: Half life in human microsomes. It counts as ADME, Microsome. The method, boiled down:
(§1)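 Stability in human or rat liver microsomes; half-life (T1/2, min) of compound turnover reported.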

Data set [4] can be described thus: Half life in rat microsomes. It counts as ADME, Microsome. The method, boiled down:
as §1

With `CCCN(CCC)c1c(C)ncc2c(-c3ccc(Cl)cc3Cl)cccc12`, the Ki in data set [1] was found to be 103 nM.
With `CCC(CC)Nc1nc(OC)c(-c2ccc(Cl)cc2Cl)nc1OC`, in data set [2], the Ki came out at 8.4 nM. Further, the half-life in data set [3] came to 16 min; in data set [4], 2.5 min.
For `CCc1nc(-c2ccc(Cl)cc2Cl)c(C)nc1NC(CC)CC` the same measures were 8.6 nM, 18 min and 4.2 min.
For `CCc1nc(-c2ccc(OC)cc2OC(F)(F)F)c(CC)nc1NC(CC)CC` the same measures were 4.1 nM, 16 min and 4.1 min.
Turning to `CCc1nc(-c2ccc(Cl)cc2Cl)c(CC)nc1SC(C)CC` (stereo unspecified), the Ki in data set [2] was found to be 401 nM. The half-life in data set [3] was determined as 17 min; in data set [4] it was 4.1 min.
For `CCc1nc(-c2ccc(OC(F)(F)F)cc2OC)c(CC)nc1NC(CC)CC` the same measures were 7.2 nM, 13 min and 2.5 min.
As for `CCc1nc(-c2ccc(OC(F)(F)F)cc2OC)c(OC)nc1NC(CC)CC`, the affinity in data set [2], expressed as Ki, was 6.1 nM. The half-life turned out to be 52 min in data set [3] and 36 min in data set [4].
For `CCc1nc(-c2ccc(Cl)cc2Cl)c(CC)nc1NC(COC)COC` the same measures were 224 nM, 9 min and 2.5 min.
Take `CCC(CC)Nc1nc(C)c(-c2ccc(Cl)cc2Cl)nc1OC`: the Ki in data set [2] stood at 4.3 nM.
For the compound `CCc1nc(NC(CC)CC)c(OC)nc1-c1ccc(Cl)cc1Cl`, in data set [2], the affinity, expressed as Ki, was 5.9 nM. The half-life in data set [3] was 35 min.
In turn, `CCc1nc(NC(CC)CC)c(OC)nc1-c1ccc(OC)cc1C(F)(F)F` returned a Ki in data set [2] of 2.2 nM. The half-life in data set [3] and in data set [4] was 120 min each time.
As to `CCCC(CCC)N1CCn2nc(-c3ccc(Cl)cc3Cl)c3nc(C)cc1c32`, affinity in data set [1] was put at a Ki of 4 nM.
In data set [2], `CCc1nc(-c2ccc(C(F)(F)F)cc2OC)c(CC)nc1NC(CC)CC` displayed a Ki of 5.6 nM. In data set [3], the half-life came out at 11 min.
For `CCc1nc(NC(CC)CC)cnc1-c1ccc(Cl)cc1Cl` the same measures were 545 nM and 28 min.
Take `CCc1nc(-c2ccc(OC(F)F)cc2Cl)c(OC)nc1NC(CC)CC`: in data set [2], the affinity corresponds to a Ki of 2.5 nM. Besides, the half-life in data set [3] amounted to 120 min; in data set [4], 17 min.
For `CCc1nc(-c2ccc(Cl)cc2Cl)c(OC)nc1NC(CC)CC` the same measures were 8 nM, 42 min and 11 min.
For `CCOc1ccc(-c2nc(OC)c(NC(CC)CC)nc2C)c(Cl)c1` the same measures were 5.9 nM, 120 min and 47 min.
For `CCc1nc(-c2ccc(OC)cc2OC)c(CC)nc1NC(CC)CC` the same measures were 7.3 nM, 8 min and 2.5 min.
Compound `CCc1nc(-c2ccc(OC)nc2OC)c(CC)nc1NC(CC)CC` yielded a Ki in data set [2] of 11.6 nM. Also, the half-life in data set [3] was 9 min; in data set [4] it was 2.5 min.
Take `CCOc1ccc(-c2nc(CC)c(NC(CC)CC)nc2CC)c(OC)c1`: in data set [2], the affinity, expressed as Ki, was 7.8 nM.
For `CCC(CC)Nc1nc(OC)c(-c2ccc(Cl)cc2Cl)nc1C`, the Ki in data set [2] is 14.4 nM. Further, the half-life is 56 min in data set [3] and 17 min in data set [4].
In the case of `CCc1nc(NC(CC)CC)c(I)nc1-c1ccc(Cl)cc1Cl`, in data set [2], the affinity corresponds to a Ki of 12 nM.
The compound `CCOc1nc(-c2ccc(Cl)cc2Cl)c(CC)nc1NC(CC)CC` had a Ki in data set [2] of 151 nM. For the same compound, the half-life in data set [3] came to 120 min; in data set [4] it was 74 min.
For `COCC(COC)Nc1nc(C)nc2c(-c3ccc(Cl)cc3Cl)c(C)nn12`, in data set [1], affinity was put at a Ki of 2 nM.
In turn, `CCc1nc(-c2cnc(C)cc2N(C)C)c(CC)nc1NC(CC)CC` showed a Ki in data set [2] of 7.6 nM. For the same compound, the half-life is 7 min in data set [3] and under 1 min in data set [4].
For `CCc1nc(NC(CC)CC)c(Cl)nc1-c1ccc(Cl)cc1Cl` the same measures were 71 nM, 10 min and under 1 min.
For `CCc1nc(NC(CC)CC)c(OC)nc1-c1ccc(C(F)(F)F)cc1OC` the same measures were 4.4 nM, 73 min and 23 min.
For `CCc1nc(N(CCOC)CCOC)c(CC)nc1-c1ccc(Cl)cc1Cl` the same measures were 128 nM, 2 min and under 1 min.
`CCc1cc(OC)ccc1-c1nc(OC)c(NC(CC)CC)nc1CC` showed a Ki in data set [2] of 1.9 nM. Also, the half-life in data set [3] and in data set [4] was 120 min in each case.
The compound `CCc1nc(N(CC2CC2)CC2CC2)c(CC)nc1-c1ccc(Cl)cc1Cl` yielded a Ki in data set [2] of 26 nM. The half-life was 8 min in data set [3] and under 1 min in data set [4].
For `CCc1nc(-c2ccc(Cl)cc2Cl)c(CC)nc1NC(C1CC1)C1CC1` the same measures were 3.7 nM, 11 min and 2.5 min.
For `CCc1nc(-c2ccc(Cl)cc2Cl)c(CC)nc1NC(C)CN(C)C` (stereo unspecified) the same measures were 489 nM, 7 min and under 1 min.
For `CCc1nc(-c2ccc(C)cc2OC)c(CC)nc1NC(CC)CC` the same measures were 23.7 nM, 11 min and under 1 min.
With `CCCN(CCN(C)C)c1nc(CC)c(-c2ccc(Cl)cc2Cl)nc1CC`, the affinity in data set [2] corresponds to a Ki of 1540 nM. The half-life is 5 min in data set [3] and under 1 min in data set [4].
For `CCc1nc(-c2cnc(OC)nc2OC)c(CC)nc1NC(CC)CC` the same measures were 17.2 nM, 7 min and under 1 min.
For `CCc1nc(-c2ccc(OC)cc2O)c(CC)nc1NC(CC)CC` the same measures were 1180 nM, 18 min and 5.9 min.
For `CCc1nc(-c2ccc(Cl)cc2Cl)c(CC)nc1CC(CC)CC` the same measures were 68 nM, 13 min and 2.5 min.
With `CCc1nc(-c2ccc(OC)cc2Cl)c(OC)nc1NC(CC)CC`, in data set [2], affinity was put at a Ki of 1.1 nM. The compound further returned a half-life in data set [3] of 120 min.
Take `CCCCc1nc(-c2ccc(Cl)cc2Cl)c(CC)nc1NC(CC)CC`: the affinity in data set [2] corresponds to a Ki of 3660 nM. In addition, the values for the half-life in data set [3] and in data set [4] were 22 min and 4.2 min, respectively.
For `CCc1nc(-c2ccc(Cl)cc2Cl)c(CC)nc1OC(CC)CC` the same measures were 46 nM, 10 min and 2.5 min.
For `CCC(CC)Nc1nc(C)c(-c2ccc(C(F)(F)F)cc2OC)nc1OC` the same measures were 1.3 nM, 120 min and 120 min.
For `CCc1nc(NC(CC)CC)c(F)nc1-c1ccc(Cl)cc1Cl` the same measures were 167 nM, 73 min and 21 min.
In data set [2], `CCc1nc(NC(CC)CC)c(C)nc1-c1ccc(Cl)cc1Cl` yielded a Ki of 54 nM. For the same compound, the values for the half-life in data set [3] and in data set [4] were 27 min and 11 min, respectively.
For `CCc1nc(-c2ccc(OC)cc2C(F)(F)F)c(CC)nc1NC(CC)CC` the same measures were 4.4 nM, 12 min and 4.3 min.
`CCCN(CC1CC1)c1nc(CC)c(-c2ccc(Cl)cc2Cl)nc1CC` registered a Ki in data set [2] of 19.2 nM. Further, the results for the half-life in data set [3] and in data set [4] were 12 min and 4.2 min, respectively.
For `CCC(CC)Nc1nc(C)c(-c2ccc(Cl)cc2Cl)nc1C` the same measures were 27 nM, 29 min and 3.2 min.
For `CCc1nc(-c2ccc(OC(C)C)cc2OC)c(CC)nc1NC(CC)CC` the same measures were 4.2 nM, 11 min and under 1 min.
For `CCc1nc(NC(CC)CC)c(OC)nc1-c1ccc(OC(F)F)cc1Cl` the same measures were 1.4 nM, 120 min and 47 min.
On to `CCC(CC)Nc1nc(C)c(-c2ccc(OC(F)F)cc2Cl)nc1OC`, for which, in data set [2], affinity was put at a Ki of 4.6 nM. For the same compound, the figures for the half-life in data set [3] and in data set [4] were 120 min and 48 min, respectively.

The term Ki denotes the equilibrium dissociation constant of an inhibitor or competing ligand from its target. Usually half-life stands for the time needed for the level to fall by half in the phase considered.
